{"data": "Measurements gathered from unrelated publications", "target": "Dual specificity mitogen-activated protein kinase kinase 3 (MAP2K3, Homo sapiens, UniProt P46734)", "Residues used in one study (P46734 1-347)": "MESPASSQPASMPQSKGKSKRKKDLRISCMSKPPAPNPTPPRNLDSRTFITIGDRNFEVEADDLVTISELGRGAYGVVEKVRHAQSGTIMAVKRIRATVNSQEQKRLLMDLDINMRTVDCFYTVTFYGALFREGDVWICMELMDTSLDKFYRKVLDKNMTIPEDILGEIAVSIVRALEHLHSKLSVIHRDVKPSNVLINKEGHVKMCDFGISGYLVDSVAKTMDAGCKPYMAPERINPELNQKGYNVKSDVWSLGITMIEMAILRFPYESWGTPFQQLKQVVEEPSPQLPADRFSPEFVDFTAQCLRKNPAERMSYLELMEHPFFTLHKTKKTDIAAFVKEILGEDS", "note": "Protocols differ between the studies behind these lines."}
{"Compound": "CC(=O)C1=C(C)N(c2cccc(C(F)(F)F)c2)C(=O)N[C@@H]1c1ccc(C#N)nc1", "read-out": "cell-free assay", "method": "competition with immobilised ligand", "concentration": "1 µM", "quantity": "remaining binding", "value": "95.2%"}
{"Compound": "Cc1ccc(C(=O)Nc2ccc(CN3CCN(C)CC3)c(C(F)(F)F)c2)cc1C#Cc1cnc2cccnn12", "read-out": "enzyme activity", "action": "inhibitor", "concentration": "23.5 nM", "quantity": "remaining activity", "value": "94%"}
{"Compound": "CC/C(=N\\NC(=O)NCc1cccc(O)c1)c1ccc(O)c(C)c1O", "read-out": "enzyme activity", "action": "inhibitor", "concentration": "0.1 µM", "quantity": "inhibition", "value": "-2.5%"}
{"Compound": "C[C@@H]1CCN(c2nccc(-c3cnn4ncccc34)n2)C1", "read-out": "binding", "concentration": "1 µM", "quantity": "remaining binding", "value": "69%"}
{"Compound": "Nc1ncnc2occ(-c3ccc(NC(=O)Nc4cc(C(F)(F)F)ccc4F)cc3)c12", "read-out": "cell-free assay", "action": "inhibitor", "concentration": "20 µM", "quantity": "remaining signal", "value": "11%"}
{"Compound": "O=C(Nc1cnn(-c2csc(C(=O)NC3COC3)c2)c1)Nc1c(F)cccc1Cl", "read-out": "enzyme activity", "action": "inhibitor", "concentration": "5 µM", "quantity": "remaining activity", "value": "111%"}
{"Compound": "CN1CC(Oc2cnc(C#N)cc2-c2ccn3nc(NC(=O)C4CC4)cc3c2)C1", "read-out": "enzyme activity", "action": "inhibitor", "concentration": "1 µM", "quantity": "inhibition", "value": "-8%"}
{"Compound": "Cc1ccc(C(=O)NCc2ccsc2)cc1C#Cc1cn(C(C)C)c2ncnc(N)c12", "read-out": "enzyme activity", "action": "inhibitor", "concentration": "1 µM", "quantity": "activity vs control", "value": "77%"}
{"Compound": "Cc1sc(C(=O)NC2COC2)cc1-n1cc(NC(=O)Nc2c(F)cccc2Cl)cn1", "read-out": "enzyme activity", "action": "inhibitor", "concentration": "10 µM", "quantity": "remaining activity", "value": "88.8%"}
{"Compound": "Cc1c(NC(=O)c2cc(C(N)=O)nc3cc(F)ccc23)c(C(F)(F)F)nn1Cc1ccc(C(C)(C)C)cc1", "read-out": "cell-free assay", "method": "competition with immobilised ligand", "concentration": "1 µM", "quantity": "remaining binding", "value": "90%"}
